Source: ChEMBL document CHEMBL4425120, “N1-Azinylsulfonyl-1H-indoles: 5-HT6 Receptor Antagonists with Procognitive and Antidepressant-Like Properties” (ACS Med Chem Lett, 2016)
Calls of active or inactive are those of the source. No cut-off for these calls is given here.

Assays:
[1] = target: 5-hydroxytryptamine receptor 7 (Homo sapiens, UniProt P34969); experiment: Displacement of [3H]-5-CT from human 5-HT7B receptor expressed in HEK293 cells by microbeta liquid scintillation counting; format: cell-based
Outline: (§1)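 Ki values reported as the mean of two independent radioligand binding experiments.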

Homo sapiens [2] = organism: Homo sapiens; experiment: Selectivity ratio of Ki for human D2L receptor expressed in HEK293 cells to Ki for human 5-HT6 receptor expressed in HEK293 cells; format: cell-based
Rattus norvegicus [3] = experiment: Antidepressant activity in Sprague-Dawley rat assessed as reduction in immobility time at 0.3 mg/kg, ip adminstered 60 mins prior to testing measured for 5 mins by forced swimming test; format: functional, organism-based
Outline: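 Modified forced swim test in rats with i.p. dosing. Immobility time and climbing time were scored. Data are mean ± SEM, n = 7–8 animals per group, compared against the vehicle-treated group.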

Homo sapiens [4] = organism: Homo sapiens; experiment: Selectivity ratio of Ki for human 5-HT1A receptor expressed in HEK293 cells to Ki for human 5-HT6 receptor expressed in HEK293 cells; format: cell-based
[5] = Solubility of the compound at pH 7.4; format: physicochemical; conditions: buffer
Cytochrome P450 1A2 = Cytochrome P450 1A2 (Homo sapiens, UniProt P05177); experiment: Inhibition of human CYP1A2 expressed in supersomes assessed as caffeine 3-N-demethylation after 15 mins by HPLC analysis; format: ADME
[6] = target: Alpha-2C adrenergic receptor (Homo sapiens) (UniProt P18825); experiment: Displacement of [3H]RX 821002 from human recombinant adrenergic alpha 2C receptor expressed in CHO cells after 60 mins by scintillation counting; format: cell-based
[7] = Ratio of drug level in Wistar rat brain to plasma at 3 mg/kg, ip after 15 to 90 mins by LC-MS/MS analysis; format: ADME, organism-based; conditions: read-out: BPR
Outline: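 Male Wistar rats received a single 3 mg/kg i.p. dose. Brain and plasma drug levels were measured at 15, 30 and 90 min after dosing. Brain level is expressed as ng/g tissue, alongside the brain-to-plasma concentration ratio.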

[8] = Mutagenicity in Salmonella typhimurium TA1535 at 0.2 to 16 ug/ml after 48 hrs by Ames test; format: toxicity; conditions: salmonella enterica subsp. enterica serovar typhimurium
Cytochrome P450 2D6 = Cytochrome P450 2D6 (Homo sapiens, UniProt P10635); experiment: Inhibition of human CYP2D6 expressed in supersomes assessed as bufuralol 1'-hydroxylation after 15 mins by HPLC analysis; format: ADME
Homo sapiens [9] = organism: Homo sapiens; experiment: Selectivity ratio of Ki for human 5-HT2A receptor expressed in HEK293 cells to Ki for human 5-HT6 receptor expressed in HEK293 cells; format: cell-based
[10] = Mutagenicity in Salmonella typhimurium TA98 at 0.2 to 16 ug/ml after 48 hrs by Ames test; format: toxicity; conditions: salmonella enterica subsp. enterica serovar typhimurium
[11] = target: T1, 5-hydroxytryptamine receptor 6 (Homo sapiens, UniProt P50406); experiment: Antagonist activity at human recombinant 5-HT6 receptor expressed in CHO cells assessed as inhibition of serotonin-induced intracellular cAMP accumulation after 30 mins by HTRF assay; format: functional, cell-based
Rattus norvegicus [12] = experiment: Cognitive enhancing effect in ip dosed Sprague-Dawley rat assessed as reversal of PCP induced memory deficit administered 1 hour and 15 mins before familiarization phase by novel object recognition test; format: functional; conditions: for minimal effective dose: read-out: MED
Outline: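 Memory deficit induced with PCP in rats. Test and reference agents were given i.p., and the reversal of the deficit in novel-object recognition was scored. Data are mean ± SEM, n = 7–12 animals per group, compared against the vehicle and PCP groups.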

Cytochrome P450 2C9 = Cytochrome P450 2C9 (Homo sapiens, UniProt P11712); experiment: Inhibition of human CYP2C9 expressed in supersomes assessed as diclofenac 4'-hydroxylation after 15 mins by HPLC analysis; format: ADME
[13] = target: Muscarinic acetylcholine receptor M1 (Homo sapiens) (UniProt P11229); experiment: Displacement of [3H]pirenzepine from human recombinant muscarinic M1 receptor expressed in CHO cells after 60 mins by scintillation counting; format: cell-based
[14] = target: T2, 5-hydroxytryptamine receptor 1A (Homo sapiens, UniProt P08908); experiment: Displacement of [3H]-8-OH-DPAT from human 5-HT1A receptor expressed in HEK293 cells by microbeta liquid scintillation counting; format: cell-based; outline: as §1
T2 sequence (P08908 whole entry): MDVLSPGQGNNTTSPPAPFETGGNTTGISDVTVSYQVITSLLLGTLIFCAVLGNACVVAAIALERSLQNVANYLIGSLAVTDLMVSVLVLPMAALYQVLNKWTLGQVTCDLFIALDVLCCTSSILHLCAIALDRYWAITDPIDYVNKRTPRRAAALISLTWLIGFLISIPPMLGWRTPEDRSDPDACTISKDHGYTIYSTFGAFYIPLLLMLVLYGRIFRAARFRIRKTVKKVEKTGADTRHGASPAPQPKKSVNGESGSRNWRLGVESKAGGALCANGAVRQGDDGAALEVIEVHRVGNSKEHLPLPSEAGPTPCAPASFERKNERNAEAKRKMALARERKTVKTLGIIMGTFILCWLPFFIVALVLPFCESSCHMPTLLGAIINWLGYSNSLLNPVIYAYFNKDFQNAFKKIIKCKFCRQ

[15] = Solubility of the compound at pH 2; format: physicochemical; conditions: buffer
[16] = Mutagenicity in Salmonella typhimurium TA1537 at 0.2 to 16 ug/ml after 48 hrs by Ames test; format: toxicity; conditions: salmonella enterica subsp. enterica serovar typhimurium
Homo sapiens [17] = organism: Homo sapiens; experiment: Selectivity ratio of Ki for human 5-HT7B receptor expressed in HEK293 cells to Ki for human 5-HT6 receptor expressed in HEK293 cells; format: cell-based
D(3) dopamine receptor = D(3) dopamine receptor (Homo sapiens, UniProt P35462); experiment: Antagonist activity at human recombinant dopamine D3 receptor expressed in CHO cells assessed as inhibition of dopamine-induced cAMP accumulation after 30 mins by HTRF assay; format: functional, cell-based
[18] = target: 5-hydroxytryptamine receptor 2C (Homo sapiens) (UniProt P28335); experiment: Displacement of [3H]mesulergine from human recombinant 5-HT2C receptor expressed in HEK293 cells after 120 mins by scintillation counting; format: cell-based
[19] = target: Voltage-gated inwardly rectifying potassium channel KCNH2 (Homo sapiens, UniProt Q12809); experiment: Displacement of [3H]Dofetilide from human recombinant ERG expressed in HEK293 cells at 10 to 50 uM after 60 mins by scintillation counting; format: cell-based; conditions: hek293, 1 h
Cytochrome P450 2C19 = Cytochrome P450 2C19 (Homo sapiens, UniProt P33261); experiment: Inhibition of human CYP2C19 expressed in supersomes assessed as perazine N-demethylation after 15 mins by HPLC analysis; format: ADME
[20] = Toxicity in Sprague-Dawley rat assessed as effect on locomotory activity at 0.1 to 1 mg/kg, ip measured for 5 mins by open field test; format: organism-based; conditions: in vivo
[21] = target: T1, 5-hydroxytryptamine receptor 6; experiment: Displacement of [3H]-LSD from human 5-HT6 receptor expressed in HEK293 cells by microbeta liquid scintillation counting; format: cell-based; outline: as §1
[22] = target: 5-hydroxytryptamine receptor 2A (Homo sapiens, UniProt P28223); experiment: Displacement of [3H]-Ketanserin from human 5-HT2A receptor expressed in HEK293 cells by microbeta liquid scintillation counting; format: cell-based; outline: as §1
[23] = target: Histamine H1 receptor (Homo sapiens) (UniProt P35367); experiment: Displacement of [3H]pyrilamine from human recombinant histamine H1 receptor expressed in HEK293 cells after 60 mins by scintillation counting.; format: cell-based
D(2) dopamine receptor = D(2) dopamine receptor (Homo sapiens, UniProt P14416); experiment: Displacement of [3H]-Raclopride from human D2L receptor expressed in HEK293 cells by microbeta liquid scintillation counting; format: cell-based; outline: as §1
D(2) dopamine receptor, sequence (P14416 whole entry): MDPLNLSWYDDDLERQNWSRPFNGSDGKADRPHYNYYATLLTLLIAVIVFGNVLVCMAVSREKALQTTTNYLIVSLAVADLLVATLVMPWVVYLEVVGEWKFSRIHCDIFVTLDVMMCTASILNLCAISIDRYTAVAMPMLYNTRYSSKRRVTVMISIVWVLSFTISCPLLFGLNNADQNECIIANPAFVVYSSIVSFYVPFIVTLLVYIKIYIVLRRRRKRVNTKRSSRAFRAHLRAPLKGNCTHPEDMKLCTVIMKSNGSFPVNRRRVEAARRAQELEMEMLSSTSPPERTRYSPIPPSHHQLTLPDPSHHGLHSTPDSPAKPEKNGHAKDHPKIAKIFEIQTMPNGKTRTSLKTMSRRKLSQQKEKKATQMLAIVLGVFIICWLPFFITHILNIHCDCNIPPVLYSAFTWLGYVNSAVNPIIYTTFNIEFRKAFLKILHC

T1 sequence (P50406 whole entry): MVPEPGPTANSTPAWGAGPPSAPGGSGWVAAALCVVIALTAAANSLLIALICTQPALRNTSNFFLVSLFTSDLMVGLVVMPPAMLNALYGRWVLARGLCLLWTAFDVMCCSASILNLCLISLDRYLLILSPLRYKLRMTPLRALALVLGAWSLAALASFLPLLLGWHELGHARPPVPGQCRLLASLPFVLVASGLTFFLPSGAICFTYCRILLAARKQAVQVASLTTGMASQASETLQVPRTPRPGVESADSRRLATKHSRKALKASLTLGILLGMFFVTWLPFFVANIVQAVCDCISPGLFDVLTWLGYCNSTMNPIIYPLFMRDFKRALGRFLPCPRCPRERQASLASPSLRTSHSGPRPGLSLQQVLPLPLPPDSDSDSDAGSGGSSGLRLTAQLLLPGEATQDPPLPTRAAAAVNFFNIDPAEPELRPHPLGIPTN
5-hydroxytryptamine receptor 7, sequence (P34969 whole entry): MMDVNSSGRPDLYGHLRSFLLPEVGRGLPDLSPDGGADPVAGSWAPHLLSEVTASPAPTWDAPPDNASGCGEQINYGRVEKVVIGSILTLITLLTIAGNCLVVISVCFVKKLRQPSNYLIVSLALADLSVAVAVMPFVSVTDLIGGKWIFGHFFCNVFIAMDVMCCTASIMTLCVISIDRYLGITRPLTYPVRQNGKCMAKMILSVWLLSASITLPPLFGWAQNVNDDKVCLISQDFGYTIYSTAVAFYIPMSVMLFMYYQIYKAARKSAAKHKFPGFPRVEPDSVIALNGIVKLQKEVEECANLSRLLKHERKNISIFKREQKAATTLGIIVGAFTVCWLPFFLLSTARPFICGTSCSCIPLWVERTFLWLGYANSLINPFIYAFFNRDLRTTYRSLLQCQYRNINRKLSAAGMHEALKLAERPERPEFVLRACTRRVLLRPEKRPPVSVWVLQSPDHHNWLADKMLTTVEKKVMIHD
Alpha-2C adrenergic receptor (Homo sapiens), sequence (P18825 whole entry): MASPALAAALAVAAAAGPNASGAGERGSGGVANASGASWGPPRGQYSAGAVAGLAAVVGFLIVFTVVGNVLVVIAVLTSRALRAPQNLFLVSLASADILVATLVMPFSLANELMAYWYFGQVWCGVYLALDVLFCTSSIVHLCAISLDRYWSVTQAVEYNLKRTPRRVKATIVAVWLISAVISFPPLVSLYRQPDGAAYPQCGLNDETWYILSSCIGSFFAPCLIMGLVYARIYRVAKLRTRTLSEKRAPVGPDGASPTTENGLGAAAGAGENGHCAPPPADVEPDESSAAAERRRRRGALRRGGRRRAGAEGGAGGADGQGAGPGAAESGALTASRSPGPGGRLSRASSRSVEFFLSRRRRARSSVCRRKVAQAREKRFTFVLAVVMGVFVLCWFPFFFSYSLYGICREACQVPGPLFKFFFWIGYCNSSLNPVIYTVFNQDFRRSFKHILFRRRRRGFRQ
Cytochrome P450 2C9, sequence (P11712 whole entry): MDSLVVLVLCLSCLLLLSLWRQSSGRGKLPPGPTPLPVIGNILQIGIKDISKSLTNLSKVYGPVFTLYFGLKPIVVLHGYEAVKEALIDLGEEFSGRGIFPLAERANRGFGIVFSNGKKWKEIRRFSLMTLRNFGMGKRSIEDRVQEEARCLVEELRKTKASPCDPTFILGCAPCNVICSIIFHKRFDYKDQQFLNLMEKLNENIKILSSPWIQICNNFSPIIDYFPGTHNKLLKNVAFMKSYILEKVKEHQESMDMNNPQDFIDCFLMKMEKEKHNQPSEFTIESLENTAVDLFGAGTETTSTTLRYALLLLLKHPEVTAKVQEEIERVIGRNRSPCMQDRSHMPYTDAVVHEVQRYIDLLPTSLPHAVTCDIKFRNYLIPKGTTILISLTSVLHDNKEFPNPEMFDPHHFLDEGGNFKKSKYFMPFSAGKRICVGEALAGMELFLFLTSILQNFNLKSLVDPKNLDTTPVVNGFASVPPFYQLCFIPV
D(3) dopamine receptor, sequence (P35462 whole entry): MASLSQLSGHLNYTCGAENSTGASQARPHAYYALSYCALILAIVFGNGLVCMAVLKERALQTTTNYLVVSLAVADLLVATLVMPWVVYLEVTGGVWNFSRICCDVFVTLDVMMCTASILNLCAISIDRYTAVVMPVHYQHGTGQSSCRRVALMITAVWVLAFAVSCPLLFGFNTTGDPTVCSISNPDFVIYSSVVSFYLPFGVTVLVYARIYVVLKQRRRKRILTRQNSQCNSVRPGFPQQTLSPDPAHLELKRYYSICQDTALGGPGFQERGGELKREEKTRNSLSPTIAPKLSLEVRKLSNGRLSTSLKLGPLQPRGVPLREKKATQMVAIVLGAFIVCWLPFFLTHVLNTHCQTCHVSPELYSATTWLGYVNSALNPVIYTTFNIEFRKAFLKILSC
Cytochrome P450 2C19, sequence (P33261 whole entry): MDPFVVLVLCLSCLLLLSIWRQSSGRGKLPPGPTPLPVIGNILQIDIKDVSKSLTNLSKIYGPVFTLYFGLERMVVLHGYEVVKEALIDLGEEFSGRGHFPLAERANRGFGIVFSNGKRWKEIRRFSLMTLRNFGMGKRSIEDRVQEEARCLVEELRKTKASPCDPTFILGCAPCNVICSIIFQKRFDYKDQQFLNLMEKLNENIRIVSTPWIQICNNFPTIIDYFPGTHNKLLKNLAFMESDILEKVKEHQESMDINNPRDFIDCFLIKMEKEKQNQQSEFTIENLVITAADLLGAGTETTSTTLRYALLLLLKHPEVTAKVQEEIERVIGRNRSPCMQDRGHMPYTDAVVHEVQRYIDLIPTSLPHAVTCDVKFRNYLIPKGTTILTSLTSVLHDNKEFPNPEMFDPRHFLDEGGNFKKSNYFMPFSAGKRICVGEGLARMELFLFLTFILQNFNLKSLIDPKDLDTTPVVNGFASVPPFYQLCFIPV
Histamine H1 receptor (Homo sapiens), sequence (P35367 whole entry): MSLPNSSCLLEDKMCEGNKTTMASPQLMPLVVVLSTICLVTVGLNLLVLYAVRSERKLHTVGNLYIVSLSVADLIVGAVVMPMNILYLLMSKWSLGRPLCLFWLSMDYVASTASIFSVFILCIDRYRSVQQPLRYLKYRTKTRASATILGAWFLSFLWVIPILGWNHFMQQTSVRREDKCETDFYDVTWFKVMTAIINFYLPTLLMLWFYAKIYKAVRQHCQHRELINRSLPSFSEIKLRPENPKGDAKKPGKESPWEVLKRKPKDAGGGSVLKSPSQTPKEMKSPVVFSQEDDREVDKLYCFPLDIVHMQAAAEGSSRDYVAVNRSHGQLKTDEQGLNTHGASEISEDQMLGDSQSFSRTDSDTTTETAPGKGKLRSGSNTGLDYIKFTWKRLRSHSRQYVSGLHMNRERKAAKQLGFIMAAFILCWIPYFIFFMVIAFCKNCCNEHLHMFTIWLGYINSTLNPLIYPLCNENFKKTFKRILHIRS
Voltage-gated inwardly rectifying potassium channel KCNH2, sequence (Q12809 whole entry): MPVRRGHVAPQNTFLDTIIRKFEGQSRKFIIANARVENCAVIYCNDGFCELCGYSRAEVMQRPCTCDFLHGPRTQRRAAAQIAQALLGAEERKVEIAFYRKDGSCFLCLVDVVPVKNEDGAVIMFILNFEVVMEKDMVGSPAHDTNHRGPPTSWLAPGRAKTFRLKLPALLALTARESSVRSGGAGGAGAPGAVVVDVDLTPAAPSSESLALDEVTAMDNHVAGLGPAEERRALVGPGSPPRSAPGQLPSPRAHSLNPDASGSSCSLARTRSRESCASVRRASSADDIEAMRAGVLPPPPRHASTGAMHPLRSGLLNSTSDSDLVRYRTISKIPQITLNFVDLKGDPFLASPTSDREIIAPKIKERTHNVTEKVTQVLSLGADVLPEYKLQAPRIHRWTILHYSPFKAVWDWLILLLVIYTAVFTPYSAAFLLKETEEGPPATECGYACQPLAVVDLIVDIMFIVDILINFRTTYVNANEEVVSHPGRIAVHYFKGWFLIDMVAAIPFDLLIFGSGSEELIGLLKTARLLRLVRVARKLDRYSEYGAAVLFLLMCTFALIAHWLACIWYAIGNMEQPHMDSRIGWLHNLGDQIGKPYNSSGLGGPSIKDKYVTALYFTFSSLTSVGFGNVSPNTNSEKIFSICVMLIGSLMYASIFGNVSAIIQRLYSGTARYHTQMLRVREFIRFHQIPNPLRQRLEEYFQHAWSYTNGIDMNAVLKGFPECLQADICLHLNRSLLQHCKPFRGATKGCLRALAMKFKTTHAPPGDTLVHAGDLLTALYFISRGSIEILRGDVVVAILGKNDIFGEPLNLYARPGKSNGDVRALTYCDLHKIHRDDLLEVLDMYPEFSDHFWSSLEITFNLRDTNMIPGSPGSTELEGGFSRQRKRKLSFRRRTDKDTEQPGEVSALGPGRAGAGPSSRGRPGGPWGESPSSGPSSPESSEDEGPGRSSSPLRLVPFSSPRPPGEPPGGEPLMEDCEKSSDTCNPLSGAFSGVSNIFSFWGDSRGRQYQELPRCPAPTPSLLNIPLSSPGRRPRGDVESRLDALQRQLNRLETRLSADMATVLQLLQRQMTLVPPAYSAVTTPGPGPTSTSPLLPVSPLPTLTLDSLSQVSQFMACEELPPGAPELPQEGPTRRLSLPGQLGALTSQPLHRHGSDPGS

Structure (SMILES) | Ki [1] [µM] | Ratio Ki (Homo sapiens [2]) | Activity (Rattus norvegicus [3]) | Ratio Ki (Homo sapiens [4]) | solubility [5] [µg/mL] | IC50 (Cytochrome P450 1A2) [µM] | inhibition [6] [%] | Kp [7] | Activity [8] | IC50 (Cytochrome P450 2D6) [µM] | Ratio Ki (Homo sapiens [9]) | Activity [10] | Kb [11] [µM] | Activity (Rattus norvegicus [12]) | minimal effective dose (Rattus norvegicus [12]) [mg/kg] | IC50 (Cytochrome P450 2C9) [µM] | inhibition [13] [%] | Ki [14] [µM] | solubility [15] [µg/mL] | Activity [16] | further results
COc1ccc2c(c1)c(C1=CCNCC1)cn2S(=O)(=O)c1ccc2cccnc2c1 | 6.25 | 70 | Active | 70 | > 5000 | 100 | 18 | 0.1 to 0.6 | Non-Toxic | > 100 | 70 | Non-Toxic | 0.0044 | Dose-dependent effect | 1 | > 100 | 11 | 5.04 | > 5000 | Non-Toxic | Ratio Ki (Homo sapiens [17]): 70; inhibition (D(3) dopamine receptor): inactive; inhibition [18]: 18%; inhibition (INH) [19]: Not Active; IC50 (Cytochrome P450 2C19): > 100 µM; Activity [20]: Non-Toxic; Ki [21]: 0.002 µM; Ki [22]: 1 µM; inhibition [23]: 9%; Ki (D(2) dopamine receptor): 0.24 µM
COc1ccc2c(c1)c(C1=CCNCC1)cn2S(=O)(=O)c1cncc2ccccc12 | 7.83 | 70 | Active | 70 | > 5000 | 100 | 21 | 0.1 to 0.6 | Non-Toxic | > 100 | 70 | Non-Toxic | 0.0056 | Dose-dependent effect | 1 | > 100 | 0 | 5.01 | > 5000 | Non-Toxic | Ratio Ki (Homo sapiens [17]): 70; inhibition (D(3) dopamine receptor): inactive; inhibition [18]: 15%; inhibition (INH) [19]: Not Active; IC50 (Cytochrome P450 2C19): > 100 µM; Activity [20]: Non-Toxic; Ki [21]: 0.003 µM; Ki [22]: 3.35 µM; inhibition [23]: 15%; Ki (D(2) dopamine receptor): 3.32 µM
